From ChEMBL document CHEMBL2375262, “Thiazolidin-4-one and thiazinan-4-one derivatives analogous to rosiglitazone as potential antihyperglycemic and antidyslipidemic agents” (2013)

Key:
Format in all cases: functional
[1] = tested on: Mus musculus; assay: Insulin resistance reversal activity in db/db mouse assessed as decrease in plasma insulin level at 100 mg/kg, po qd administered 15 days measured on day 16 by ELISA relative to vehicle-treated control; design: scale not given: the % may be the effect or the level left
Summary of the method: (§1)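 db/db males, 10-12 weeks, >40 g, baseline glucose 180-300 mg/dl, n=6 per group. Oral suspension in 1% gum acacia given once daily for days 1-15; vehicle controls. At study end, retro-orbital plasma insulin was measured by ELISA. Groups were compared by Dunnett's test.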

[2] = tested on: Mus musculus; assay: Antidyslipidemic activity in db/db mouse assessed as increase in plasma HDL-cholesterol level at 100 mg/kg, po qd administered 15 days […] relative to vehicle-treated control
[3] = tested on: Mus musculus; assay: Antidyslipidemic activity in db/db mouse assessed as decrease in plasma total cholesterol level at 100 mg/kg, po qd administered 15 days […] relative to vehicle-treated control; design: scale not given: the % may be the effect or the level left
[4] = tested on: Mus musculus; assay: Antidyslipidemic activity in db/db mouse assessed as decrease in plasma triglycerides level at 100 mg/kg, po qd administered 15 days […] relative to vehicle-treated control; design: scale not given: the % may be the effect or the level left
[5] = tested on: Mus musculus; assay: Antihyperglycemic activity in db/db mouse assessed as inhibition of post prandial blood glucose level at 100 mg/kg, po qd administered 15 days by OGTT relative to vehicle-treated control; details: 360 h
Summary of the method: (§2)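 Male db/db mice, 10-12 weeks, >40 g, with blood glucose 180-300 mg/dl; six per group. Dosed orally once daily in 1% gum acacia on days 1-15, with vehicle controls. Blood glucose was read daily. OGTT on days 10 and 15 after an overnight fast: glucose at -30, 0, 30, 60, 90 and 120 min around an oral 3.0 g/kg glucose load. Activity was taken from AUC versus control; Dunnett's test.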

[6] = tested on: Mus musculus; assay: Antihyperglycemic activity in db/db mouse assessed as inhibition of post prandial blood glucose level at 100 mg/kg, po qd administered 15 days measured on day 10 by OGTT relative to vehicle-treated control; summary of the method: as §2
[7] = tested on: Mus musculus; assay: Antihyperglycemic activity in db/db mouse assessed as reduction of blood glucose level at 100 mg/kg, po qd measured daily for 15 days relative to vehicle-treated control; design: scale not given: the % may be the effect or the level left; summary of the method: as §2
[8] = tested on: Mus musculus; assay: Insulin resistance reversal activity in db/db mouse assessed as decrease in plasma insulin level at 30 mg/kg, po qd administered 15 days measured on day 16 by ELISA relative to vehicle-treated control; design: scale not given: the % may be the effect or the level left; summary of the method: as §1
[9] = tested on: Mus musculus; assay: Antidyslipidemic activity in db/db mouse assessed as increase in plasma HDL-cholesterol level at 30 mg/kg, po qd administered 15 days […] relative to vehicle-treated control
[10] = tested on: Mus musculus; assay: Antidyslipidemic activity in db/db mouse assessed as decrease in plasma total cholesterol level at 30 mg/kg, po qd administered 15 days measured on day 16 […] relative to vehicle-treated control; design: scale not given: the % may be the effect or the level left
Summary of the method: (§3)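 Male db/db mice, 10-12 weeks old, over 40 g. After a 3-day vehicle run-in, animals with blood glucose 180-300 mg/dl were placed in groups of six and gavaged once daily on days 1-15 with a suspension in 1% gum acacia. Controls received vehicle. Terminal retro-orbital plasma was assayed for triglycerides, total and HDL-cholesterol with colorimetric kits. Dunnett's test was used.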

[11] = tested on: Mus musculus; assay: Antidyslipidemic activity in db/db mouse assessed as decrease in plasma triglycerides level at 30 mg/kg, po qd administered 15 days measured on day 16 by ELISA relative to vehicle-treated control; design: scale not given: the % may be the effect or the level left; details: in the assay text read “by colorimetric assay” for “by ELISA”; summary of the method: as §3
[12] = tested on: Mus musculus; assay: Antihyperglycemic activity in db/db mouse assessed as reduction of blood glucose level at 30 mg/kg, po qd measured daily for 15 days relative to vehicle-treated control; design: scale not given: the % may be the effect or the level left; summary of the method: as §2
[13] = tested on: L6; assay: Antihyperglycemic activity in rat L6 cells assessed as increase in 2-deoxy-[3H]-D-glucose uptake at 10 uM after 18 hrs by liquid scintillation counting analysis relative to control
Summary of the method: (§4)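 L6 myoblasts were differentiated to myotubes in DMEM with 2% FBS, then treated for 18 h. After washes, cells took up 3 µCi 2-deoxy-[3H]D-glucose plus 20 µM unlabelled 2-deoxyglucose in HEPES-buffered saline for 15 min. Cells were lysed in 0.1 N NaOH and counted by scintillation; results are % increase over control.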

[14] = tested on: 3T3-L1; assay: Induction of adipogenesis in mouse 3T3L1 cells assessed as accumulation of lipid droplets at 10 uM measured on day 9 by Oil Red O staining method relative to control
Summary of the method: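 3T3-L1 preadipocytes, 2 days post-confluence, were induced with 0.5 mM IBMX, 0.25 µM dexamethasone and insulin in DMEM/10% FBS with compound present. After 3 days, medium changed to insulin alone, then to DMEM/10% FBS. On day 9, lipid droplets were stained with 0.36% Oil Red O in 60% isopropanol for 30 min and examined by microscope.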

[15] = tested on: Mus musculus; assay: Antihyperglycemic activity in db/db mouse assessed as inhibition of post prandial blood glucose level at 30 mg/kg, po qd administered 15 days by OGTT relative to vehicle-treated control; details: 360 h; summary of the method: as §2
[16] = tested on: Mus musculus; assay: Antihyperglycemic activity in db/db mouse assessed as inhibition of post prandial blood glucose level at 30 mg/kg, po qd administered 15 days measured on day 10 by OGTT relative to vehicle-treated control; summary of the method: as §2
[17] = tested on: L6; assay: Antihyperglycemic activity in rat L6 cells assessed as increase in 2-deoxy-[3H]-D-glucose uptake at 50 uM after 18 hrs by liquid scintillation counting analysis relative to control; summary of the method: as §4

`CN(C)C(=N)NC(=N)N` [METFORMIN] showed an Activity [1] of 37%, an Activity [2] of 6.8% and an Activity [3] of 14.6%. It also gave an Activity [4] of 12.1%, an inhibition in vivo at 100 mg/kg [5] of 29.7% and an inhibition in vivo at 100 mg/kg [6] of 29.1%. For the same molecule, the Activity [7] was 23.7%.
`CCCCN1C(=O)CS(=O)(=O)C1c1ccc(OCCN(C)c2ccccn2)cc1` (configuration not stated) was tested, and the Activity [8] was 28.8%, the Activity [9] was 25.7% and the Activity [10] was 7.2%. The Activity [11] was 14.7%, the Activity [12] was 30.2% and the Activity [13] was 51.3%.
`CN(CCOc1ccc(CC2SC(=O)NC2=O)cc1)c1ccccn1` (configuration not stated) [ROSIGLITAZONE] was tested, and the Activity [14] was 24%, the Activity [8] was 44.8% and the Activity [10] was 26.4%. It also gave an Activity [11] of 32.5%, an inhibition in vivo at 30 mg/kg [15] of -40.7% and an inhibition in vivo at 30 mg/kg [16] of -33.3%. The Activity [12] was 53.7% and the Activity [17] was 61.6%.
`CN(CCOc1ccc(C2SCC(=O)N2Cc2ccccc2)cc1)c1ccccn1` (configuration not stated) gave an Activity [8] of 22.4%, an Activity [9] of 22.2% and an Activity [10] of 10.2%. It also gave an Activity [11] of 9.83%, an inhibition in vivo at 30 mg/kg [15] of -16.4% and an inhibition in vivo at 30 mg/kg [16] of -4.3%. It also gave an Activity [12] of 15.4%.
With `CCCCN1C(=O)CCSC1c1ccc(OCCN(C)c2ccccn2)cc1` (configuration not stated) the Activity [13] was 35.4%.
In the case of `CN(CCOc1ccc(C2NC(=O)CS2)cc1)c1ccccn1` (configuration not stated), the Activity [14] was 5.53%, the Activity [8] was 27.4% and the Activity [10] was 19.3%. It also gave an Activity [11] of 14%, an inhibition in vivo at 30 mg/kg [15] of -36.6% and an inhibition in vivo at 30 mg/kg [16] of -25.9%. The Activity [12] was 18.5% and the Activity [13] was 51.9%.
`CN(CCOc1ccc(C2N(Cc3ccccc3)C(=O)C[S+]2[O-])cc1)c1ccccn1` (configuration not stated) gave an Activity [8] of 20.4%, an Activity [9] of 20% and an Activity [11] of 18.4%. It also gave an inhibition in vivo at 30 mg/kg [15] of -20.2%, an inhibition in vivo at 30 mg/kg [16] of -6.4% and an Activity [12] of 22.1%. For the same molecule, the Activity [13] was 45.5%.
For `CCCCN1C(=O)C[S+]([O-])C1c1ccc(OCCN(C)c2ccccn2)cc1` (configuration not stated), the Activity [8] was 24.6%, the Activity [9] was 39.6% and the Activity [10] was 10.8%. The Activity [11] was 19.2%, the inhibition in vivo at 30 mg/kg [15] was -27.2% and the inhibition in vivo at 30 mg/kg [16] was -12.9%. It also gave an Activity [12] of 25.9%.
For `CN(CCOc1ccc(C2SCC(=O)N2C2CC2)cc1)c1ccccn1` (configuration not stated), the Activity [14] was 3.87%, the Activity [8] was 31.8% and the Activity [9] was 8.8%. The Activity [10] was 12.6%, the Activity [11] was 15.6% and the inhibition in vivo at 30 mg/kg [15] was -40.9%. The inhibition in vivo at 30 mg/kg [16] was -26.6%, the Activity [12] was 25.6% and the Activity [13] was 67.2%.
For `CCCCN1C(=O)CSC1c1ccc(OCCN(C)c2ccccn2)cc1` (configuration not stated), the Activity [8] was 17.6%, the Activity [9] was 10.1% and the Activity [10] was 4.8%. The Activity [11] was 31.8%, the inhibition in vivo at 30 mg/kg [15] was -25.4% and the inhibition in vivo at 30 mg/kg [16] was -20.2%. For the same molecule, the Activity [12] was 22.1%.
Work on `CC(C)N1C(=O)CCSC1c1ccc(OCCN(C)c2ccccn2)cc1` (configuration not stated) yielded an Activity [13] of 14.8%.
With `CN(CCOc1ccc(C2SCCC(=O)N2C2CC2)cc1)c1ccccn1` (configuration not stated) the Activity [8] was 26.6%, the Activity [9] was 3.38% and the Activity [10] was 29.5%. The Activity [11] was 29.9%, the inhibition in vivo at 30 mg/kg [15] was -27.9% and the inhibition in vivo at 30 mg/kg [16] was -20.4%. For the same molecule, the Activity [12] was 22.4% and the Activity [13] was 69.5%.
`CN(CCOc1ccc(C2NC(=O)CCS2)cc1)c1ccccn1` (configuration not stated) gave an Activity [8] of 28.8%, an Activity [9] of 1.46% and an Activity [10] of 15.1%. For the same molecule, the Activity [11] was 13.2%, the inhibition in vivo at 30 mg/kg [15] was -44.9% and the inhibition in vivo at 30 mg/kg [16] was -40.8%. The Activity [12] was 30.4% and the Activity [13] was 53.5%.
Work on `CN(CCOc1ccc(C2SCCC(=O)N2Cc2ccccc2)cc1)c1ccccn1` (configuration not stated) yielded an Activity [8] of 21.5%, an Activity [9] of 6.47% and an Activity [10] of 9.88%. The Activity [11] was 25.6%, the inhibition in vivo at 30 mg/kg [15] was -42.6% and the inhibition in vivo at 30 mg/kg [16] was -29.4%. The Activity [12] was 19.1% and the Activity [13] was 33%.
